This is an account of results in ChEMBL document CHEMBL1156664, “Frajunolides E-K, briarane diterpenes from Junceella fragilis” (J Nat Prod, 2008).

Broadly, the IC50 is the concentration that inhibits the measured activity by half. One may read the inhibition as the relative decrease from the control value, in per cent.

One assay relates to WiDr. In words: Cytotoxicity against human WiDr cells by MTT assay. It counts as functional, cell-based. A general note: Formazan colour is commonly taken as a measure of viable cells.
The nature of assay [1]: Antiinflammatory activity against FMLP/CB stimulated human neutrophils assessed as inhibition of superoxide anion generation at 10 ug/mL relative to control. It counts as functional. To be noted: Neutrophil. The essentials:
(§1)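 Human neutrophils were isolated by dextran sedimentation and Ficoll centrifugation. Cells were given 0.5 mg/mL ferricytochrome c and 1 mM Ca2+, equilibrated 2 min at 37 °C, then treated with compound for 5 min. CB (1 µg/mL) was added 3 min before 100 nM FMLP for 10 min. Superoxide was measured as SOD-inhibitable ferricytochrome c reduction. Mean ± SEM, n = 3.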

The subject of another assay is HEp-2. In words: Cytotoxicity against human Hep2 cells by MTT assay. It counts as functional, cell-based.
In the next assay the test system is HeLa. In words: Cytotoxicity against human HeLa cells by MTT assay. It counts as functional, cell-based.
A short description of assay [2]: Cytotoxicity against human Doay cells by MTT assay. It counts as functional, cell-based.
Assay [3] is described as follows: Antiinflammatory activity against FMLP/CB stimulated human neutrophils assessed as inhibition of elastase release at 10 ug/mL relative to control. It counts as functional. To be noted: Neutrophil. The essentials:
(§2)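 Neutrophils were supplemented with 100 µM MeO-Suc-Ala-Ala-Pro-Val-p-nitroanilide at 6 × 10^5/mL, equilibrated 2 min at 37 °C, then given compound for 5 min. They were activated with FMLP (100 nM)/CB (0.5 µg/mL), and A405 was followed continuously. The initial rate is expressed relative to the FMLP/CB-activated DMSO control. Mean ± SEM, n = 3.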

A short description of assay [4]: Antiinflammatory activity against FMLP/CB stimulated human neutrophils assessed as inhibition of elastase release relative to control. It counts as functional, cell-based. To be noted: Neutrophil. In outline:
as §2

Assay [5] in a line: Antiinflammatory activity against FMLP/CB stimulated human neutrophils assessed as inhibition of superoxide anion generation relative to control. It counts as functional, cell-based. To be noted: Neutrophil. In outline:
as §1

Converted amounts (≈) assume the structure as drawn.

For the compound `C=C1C[C@H](OC(C)=O)[C@H](OC(C)=O)[C@]2(C)[C@@H](OC(C)=O)C[C@@]3(O)O[C@]4([C@@H](C)C(=O)O[C@H]4[C@@H](Cl)C3=C)[C@@H](OC(C)=O)[C@@H]12` (relative stereo) [FRAJUNOLIDE F], the IC50 (in the assay with WiDr; in the assay with HEp-2; with HeLa; in assay [2]) was more than 20 mg/L each time. Further, the inhibition at 10 µg/mL in assay [1] is 7.4%; in assay [3], 10.4%.

`C=C1CC[C@H](OC(C)=O)[C@]2(C)[C@@H](OC(=O)COC(=O)CC(C)C)/C=C\C(=C)[C@H](Cl)[C@@H]3OC(=O)[C@H](C)[C@@]3(O)[C@@H](OC(C)=O)[C@@H]12` (relative stereo) [FRAJUNOLIDE K]: the IC50 (with WiDr; in the assay with HEp-2; with HeLa; in assay [2]) was more than 20 mg/L in each case. For the same compound, the values for the inhibition at 10 µg/mL in assay [1] and in assay [3] were 2.4% and 8%, respectively.

Regarding `C=C1/C=C\[C@H](OC(=O)COC(=O)CC(C)C)[C@@]2(C)[C@@H](OC(C)=O)CC[C@]3(CO3)[C@@H]2[C@H](OC(C)=O)[C@]2(O)[C@@H](C)C(=O)O[C@H]2[C@H]1Cl` (relative stereo) [FRAJUNOLIDE G], the IC50 (in the assay on WiDr; with HEp-2; in the assay with HeLa; in assay [2]) was more than 20 mg/L in each case. The inhibition at 10 µg/mL in assay [1] was -7.5%; in assay [3], 8.3%.

With `C=C1[C@@H]2[C@H](OC(C)=O)[C@@]3(O)[C@H](/C=C(/C)CC[C@H](OC(C)=O)[C@@]2(C)[C@@H](OC(C)=O)C[C@H]1OC(=O)CC)OC(=O)[C@@H]3C` (relative stereo) [FRAJUNOLIDE J], the IC50 (in the assay with WiDr; in the assay on HEp-2; with HeLa; in assay [2]) was more than 20 mg/L each time. The inhibition at 10 µg/mL was 20.1% in assay [1] and 19.9% in assay [3].

For `C=C1/C=C/[C@H](OC(C)=O)[C@@]2(C)[C@@H](OC(C)=O)[C@@H](OC(C)=O)C[C@]3(CO3)[C@@H]2[C@H](OC(C)=O)[C@]2(O)[C@@H](C)C(=O)O[C@H]2[C@H]1Cl` (relative stereo) [FRAJUNOLIDE I], the IC50 (with WiDr; in the assay with HEp-2; in the assay with HeLa; in assay [2]) was more than 20 mg/L in each case. In addition, the inhibition at 10 µg/mL in assay [1] was -10.3%; in assay [3], 18.2%.

`C=C1C[C@H](OC(C)=O)[C@H](OC(C)=O)[C@]2(C)[C@@H](OC(C)=O)/C=C/C(=C)[C@H](Cl)[C@@H]3OC(=O)[C@H](C)[C@@]3(O)[C@@H](OC(C)=O)[C@@H]12` (relative stereo) [FRAJUNOLIDE H]: the IC50 (in the assay on WiDr; with HEp-2; in the assay with HeLa; in assay [2]) was more than 20 mg/L in each case. The inhibition at 10 µg/mL was -1.9% in assay [1] and 0.1% in assay [3].

With `O=c1c(-c2ccc(O)cc2)coc2cc(O)cc(O)c12` [GENISTEIN], the inhibition at 10 µg/mL in assay [1] was 65%; in assay [3], 51.6%.

Take `CC[C@@]1(O)C(=O)OCc2c1cc1n(c2=O)Cc2cc3ccccc3nc2-1` [CAMPTOTHECIN]: the IC50 with WiDr came out at 0.07 mg/L (≈ 0.201 µM); with HEp-2, 0.02 mg/L (≈ 0.0574 µM); in the assay with HeLa, 0.19 mg/L (≈ 0.545 µM); in assay [2], 0.08 mg/L (≈ 0.23 µM).

Consider `C=C1C[C@H](OC(C)=O)[C@H](OC(C)=O)[C@]2(C)[C@@H](OC(C)=O)CC/C(C)=C\[C@@H]3OC(=O)[C@H](C)[C@@]3(O)[C@@H](OC(C)=O)[C@@H]12` (relative stereo) [FRAJUNOLIDE E], for which the IC50 is 27.4 mg/L (≈ 49.8 µM) in assay [4]; more than 20 mg/L with WiDr; more than 20 mg/L in the assay on HEp-2; more than 20 mg/L in the assay with HeLa; 17.5 mg/L (≈ 31.8 µM) in assay [5]; more than 20 mg/L in assay [2].
